# Laboratory results: ChEMBL document CHEMBL5724801, “EUbOPEN Chemogenomics Library - Multiplex” (2024)
# Where “and” joins values, the source holds several entries; their conditions need not be identical. Equal values may be shown once.
# System: HEK-293T
# Experiment: Multiplex assay against HEK293T
# Assay type: toxicity, cell-based
# Conditions: human
# Summary of the method: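 Per cents of healthy-nucleus cells form the tubulin, mitochondrial-mass and membrane-permeability phenotype values. Live cells were stained at seeding with Hoechst33342, BioTracker Green Microtubule Cytoskeleton Dye, MitoTracker Red and Annexin V Alexa Fluor 680. After compound addition they were imaged on a CQ1 microscope at 37°C and 5% CO2, and CellPathfinder machine-learning gating split them into Hoechst high-intensity objects or normal cells, normal cells into healthy, pyknosed or fragmented nuclei, and pyknosed cells into mitotic or apoptotic.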
# [1] = 12 h, 1 µM, compound concentration 1 uM
# [2] = 12 h, 10 µM, compound concentration 10 uM
# [3] = 24 h, 1 µM, compound concentration 1 uM
# [4] = 24 h, 10 µM, compound concentration 10 uM
# [5] = 48 h, 1 µM, compound concentration 1 uM
# [6] = 48 h, 10 µM, compound concentration 10 uM
smiles,measurement,setting,value
Cl.Clc1cc2cc(c1)-c1cnn3ccc(nc13)NCCOCCO2,Population Apoptotic (%),[1],7.52% and 9.38%
same,Population Fragmented Nuclei (%),[1],1.41% and 6.41%
same,Population Hoechst High Intensity Objects (%),[1],0%
same,Population Membrane Permeable-Phenotype (%),[1],0.46% and 0%
same,Population Mitochondria Different-Phenotype (%),[1],39.63% and 22.22%
same,Population Mitotic Cells (%),[1],92.48% and 90.62%
same,Population Normal (%),[1],100%
same,Population Pyknosed Nuclei (%),[1],37.46% and 82.05%
same,Total Cell Count,[1],355 and 156
same,Population Apoptotic (%),[2],20.33% and 8.33%
same,Population Fragmented Nuclei (%),[2],2.02% and 1.83%
same,Population Healthy Nuclei (%),[2],56.57% and 25%
same,Population Hoechst High Intensity Objects (%),[2],0% and 0.61%
same,Population Membrane Permeable-Phenotype (%),[2],1.19% and 2.44%
same,Population Mitochondria Different-Phenotype (%),[2],35.71% and 26.83%
same,Population Mitotic Cells (%),[2],79.67% and 91.67%
same,Population Normal (%),[2],100% and 99.39%
same,Population Pyknosed Nuclei (%),[2],41.41% and 73.17%
same,Total Cell Count,[2],297 and 165
same,Population Apoptotic (%),[3],18.58% and 9.43%
same,Population Fragmented Nuclei (%),[3],0.93% and 4.73%
same,Population Hoechst High Intensity Objects (%),[3],0%
same,Population Membrane Permeable-Phenotype (%),[3],1.19% and 0%
same,Population Mitochondria Different-Phenotype (%),[3],17.58% and 22.86%
same,Population Mitotic Cells (%),[3],81.42% and 90.57%
same,Population Normal (%),[3],100%
same,Population Tubulin-Different-Phenotype (%),[3],11.16% and 5.71%
same,Population Apoptotic (%),[4],25.26% and 16.38%
same,Population Fragmented Nuclei (%),[4],2.17% and 2.23%
same,Population Healthy Nuclei (%),[4],72.01% and 32.96%
same,Population Hoechst High Intensity Objects (%),[4],0%
same,Population Membrane Permeable-Phenotype (%),[4],0.75% and 0%
same,Population Mitochondria Different-Phenotype (%),[4],30.19% and 10.17%
same,Population Mitotic Cells (%),[4],74.74% and 83.62%
same,Population Normal (%),[4],100%
same,Population Pyknosed Nuclei (%),[4],25.82% and 64.8%
same,Population Tubulin-Different-Phenotype (%),[4],9.81% and 5.08%
same,Total Cell Count,[4],368 and 179
same,Population Fragmented Nuclei (%),[5],3.48% and 1.96%
same,Population Healthy Nuclei (%),[5],87.01% and 64.71%
same,Population Hoechst High Intensity Objects (%),[5],0% and 0.97%
same,Population Membrane Permeable-Phenotype (%),[5],5.92% and 3.03%
same,Population Mitochondria Different-Phenotype (%),[5],15.1% and 25%
same,Population Mitotic Cells (%),[5],97.71% and 83.82%
same,Population Normal (%),[5],100% and 99.03%
same,Population Apoptotic (%),[6],16.05% and 15.07%
same,Population Fragmented Nuclei (%),[6],3.95% and 2.66%
same,Population Healthy Nuclei (%),[6],86.64% and 69.58%
same,Population Hoechst High Intensity Objects (%),[6],0.12% and 0.75%
same,Population Membrane Permeable-Phenotype (%),[6],3.08% and 0%
same,Population Mitochondria Different-Phenotype (%),[6],26.54% and 19.13%
same,Population Mitotic Cells (%),[6],83.95% and 84.93%
same,Population Normal (%),[6],99.88% and 99.25%
same,Population Pyknosed Nuclei (%),[6],9.41% and 27.76%
Cl.Clc1ccc2nsnc2c1NC1=NCCN1 [TIZANIDINE HYDROCHLORIDE],Population Apoptotic (%),[1],39% and 44%
same,Population Fragmented Nuclei (%),[1],9% and 2%
same,Population Healthy Nuclei (%),[1],80% and 83%
same,Population Hoechst High Intensity Objects (%),[1],8% and 9%
same,Population Membrane Permeable-Phenotype (%),[1],0%
same,Population Mitochondria Different-Phenotype (%),[1],36% and 62%
same,Population Mitotic Cells (%),[1],60% and 55%
same,Population Normal (%),[1],91% and 90%
same,Population Pyknosed Nuclei (%),[1],9% and 13%
same,Population Tubulin-Different-Phenotype (%),[1],26% and 20%
same,Total Cell Count,[1],474 and 373
same,Population Apoptotic (%),[2],30% and 46%
same,Population Fragmented Nuclei (%),[2],9% and 7%
same,Population Healthy Nuclei (%),[2],80% and 79%
same,Population Hoechst High Intensity Objects (%),[2],6% and 4%
same,Population Membrane Permeable-Phenotype (%),[2],0%
same,Population Mitochondria Different-Phenotype (%),[2],45% and 67%
same,Population Mitotic Cells (%),[2],70% and 53%
same,Population Normal (%),[2],93% and 95%
same,Population Pyknosed Nuclei (%),[2],9% and 13%
same,Population Tubulin-Different-Phenotype (%),[2],32% and 27%
same,Total Cell Count,[2],450 and 343
same,Population Apoptotic (%),[3],32% and 45%
same,Population Fragmented Nuclei (%),[3],11% and 10%
same,Population Healthy Nuclei (%),[3],79% and 80%
same,Population Hoechst High Intensity Objects (%),[3],4% and 5%
same,Population Membrane Permeable-Phenotype (%),[3],0%
same,Population Mitochondria Different-Phenotype (%),[3],20% and 38%
same,Population Mitotic Cells (%),[3],67% and 54%
same,Population Normal (%),[3],95% and 94%
same,Population Pyknosed Nuclei (%),[3],8%
same,Population Tubulin-Different-Phenotype (%),[3],17% and 15%
same,Total Cell Count,[3],597 and 434
same,Population Apoptotic (%),[4],32% and 29%
same,Population Fragmented Nuclei (%),[4],11% and 10%
same,Population Healthy Nuclei (%),[4],78% and 81%
same,Population Hoechst High Intensity Objects (%),[4],5% and 6%
same,Population Membrane Permeable-Phenotype (%),[4],1% and 0%
same,Population Mitochondria Different-Phenotype (%),[4],23% and 46%
same,Population Mitotic Cells (%),[4],67% and 70%
same,Population Normal (%),[4],94% and 93%
same,Population Pyknosed Nuclei (%),[4],9% and 7%
same,Population Tubulin-Different-Phenotype (%),[4],18%
same,Total Cell Count,[4],621 and 443
same,Population Apoptotic (%),[5],17% and 33%
same,Population Fragmented Nuclei (%),[5],16% and 14%
same,Population Healthy Nuclei (%),[5],77% and 79%
same,Population Hoechst High Intensity Objects (%),[5],2% and 3%
same,Population Membrane Permeable-Phenotype (%),[5],3% and 1%
same,Population Mitochondria Different-Phenotype (%),[5],13% and 19%
same,Population Mitotic Cells (%),[5],82% and 66%
same,Population Normal (%),[5],97% and 96%
same,Population Pyknosed Nuclei (%),[5],6%
same,Population Tubulin-Different-Phenotype (%),[5],10% and 7%
same,Total Cell Count,[5],1005 and 661
same,Population Apoptotic (%),[6],24% and 25%
same,Population Fragmented Nuclei (%),[6],19% and 13%
same,Population Healthy Nuclei (%),[6],74% and 81%
same,Population Hoechst High Intensity Objects (%),[6],3% and 5%
same,Population Membrane Permeable-Phenotype (%),[6],1%
same,Population Mitochondria Different-Phenotype (%),[6],13% and 23%
same,Population Mitotic Cells (%),[6],75%
same,Population Normal (%),[6],96% and 94%
same,Population Pyknosed Nuclei (%),[6],5% and 4%
same,Population Tubulin-Different-Phenotype (%),[6],10% and 19%
same,Total Cell Count,[6],995 and 600
